Consider one molecule from ChEMBL document CHEMBL5661979, “Pharmacological inhibition of BMK1 suppresses tumor growth through promyelocytic leukemia protein” (Cancer Cell, 2010).

For one series, the target named is eIF-2-alpha kinase GCN2 (Homo sapiens, UniProt Q9P2K8). The series is described as follows: Inhibition of GCN2 in human HeLa cells lysate at 50 uM pre incubated for 15 mins followed by ATP acyl phosphate probe addition and measured after 10 mins by LC-MS/MS analysis relative to control. In kind it is subcellular. Particulars: time 25.0 min.
Series [1] in a line: Inhibition of MSK1/2 in human HeLa cells lysate at 2 uM pre incubated for 15 mins followed by ADP acyl phosphate probe addition and measured after 10 mins by LC-MS/MS analysis relative to control. The note with it: 25 min, condition cancer.
For another series, the system named is Lewis lung carcinoma. The experiment in a line: Antitumor activity against mouse LL2 cells allografted in C57Bl/6 mouse assessed as reduction tumor growth at 50 mg/kg, ip administered on day 7 post implantation measured after 17 days. In kind it is functional, organism-based. Particulars: time 10.0 day. An outline of the steps:
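LL/2 cells (1×10^6, in DMEM) were injected s.c. into the right flank of 6-week-old C57Bl/6 mice on day 0. Dosing was 50 mg/kg i.p. twice daily, starting on day 1, 7 or 10 and continuing to day 17; controls received carrier. 6 mice per treated group. Tumors were measured every 2–3 days.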

Series [2] deals with Serine/threonine-protein kinase tousled-like 2 (Homo sapiens, UniProt Q86UE8). The experiment in a line: Inhibition of TLK2 in human HeLa cells lysate at 10 uM pre incubated for 15 mins followed by ADP acyl phosphate probe addition and measured after 10 mins by LC-MS/MS analysis relative to control. Type of series: subcellular. Particulars: time 25.0 min.
Serine/threonine-protein kinase tousled-like 2, sequence (Q86UE8 whole entry, looked up): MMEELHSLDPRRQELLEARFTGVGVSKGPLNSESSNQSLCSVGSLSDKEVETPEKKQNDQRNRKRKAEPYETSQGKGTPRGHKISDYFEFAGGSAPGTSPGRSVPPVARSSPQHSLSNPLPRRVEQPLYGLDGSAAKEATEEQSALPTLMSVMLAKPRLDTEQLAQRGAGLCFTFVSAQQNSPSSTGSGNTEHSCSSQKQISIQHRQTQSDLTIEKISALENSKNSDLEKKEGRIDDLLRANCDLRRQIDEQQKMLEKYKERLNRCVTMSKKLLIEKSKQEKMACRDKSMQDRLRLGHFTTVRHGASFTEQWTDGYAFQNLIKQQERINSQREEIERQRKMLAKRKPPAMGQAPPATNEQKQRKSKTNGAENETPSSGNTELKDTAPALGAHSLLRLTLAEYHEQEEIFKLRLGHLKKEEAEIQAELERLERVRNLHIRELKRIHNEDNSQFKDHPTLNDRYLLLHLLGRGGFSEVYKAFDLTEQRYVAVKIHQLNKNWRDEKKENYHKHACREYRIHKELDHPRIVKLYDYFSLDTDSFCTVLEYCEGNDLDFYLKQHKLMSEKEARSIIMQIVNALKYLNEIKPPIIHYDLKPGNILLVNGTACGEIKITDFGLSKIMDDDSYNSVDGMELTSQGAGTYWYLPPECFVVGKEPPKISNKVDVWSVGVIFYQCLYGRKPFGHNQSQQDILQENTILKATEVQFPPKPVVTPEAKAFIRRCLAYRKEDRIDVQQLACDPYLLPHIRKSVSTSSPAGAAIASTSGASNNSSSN
Series [3] deals with Calcium/calmodulin-dependent protein kinase kinase 1 (Homo sapiens, UniProt Q8N5S9). The experiment in a line: Inhibition of CAMKK1 in human HeLa cells lysate pre incubated for 15 mins followed by ADP acyl phosphate probe addition and measured after 10 mins by LC-MS/MS analysis. In kind it is subcellular. An outline of the steps: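 KiNativ profiling in HeLa lysate (5 mg/mL total protein). Lysate incubated 15 min with inhibitor at 50, 10, 2, 0.8 or 0 μM. ATP or ADP acylphosphate probe then added (5 μM final) and reacted 10 min. Reaction stopped with urea and analysed by targeted MS, using up to four fragment ions per kinase peptide-probe conjugate. % inhibition taken against untreated lysate. Run in duplicate.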
Calcium/calmodulin-dependent protein kinase kinase 1, sequence (Q8N5S9 whole entry, the tested form may be a part): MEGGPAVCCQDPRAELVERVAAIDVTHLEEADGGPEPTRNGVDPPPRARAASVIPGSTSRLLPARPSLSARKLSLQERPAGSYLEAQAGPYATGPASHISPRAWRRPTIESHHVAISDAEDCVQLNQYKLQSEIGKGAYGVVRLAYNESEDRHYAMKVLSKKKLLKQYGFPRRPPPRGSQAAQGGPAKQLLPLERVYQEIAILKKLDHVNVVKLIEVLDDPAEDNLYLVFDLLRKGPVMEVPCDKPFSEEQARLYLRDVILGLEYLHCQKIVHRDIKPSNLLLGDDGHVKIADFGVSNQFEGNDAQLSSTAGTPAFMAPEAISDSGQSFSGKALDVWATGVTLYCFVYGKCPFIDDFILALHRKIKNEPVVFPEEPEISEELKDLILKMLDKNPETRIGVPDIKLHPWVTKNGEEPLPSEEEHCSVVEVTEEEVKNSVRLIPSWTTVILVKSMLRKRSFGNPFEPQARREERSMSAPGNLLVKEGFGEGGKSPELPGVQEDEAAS

Series [4] has as its target Serine/threonine-protein kinase PLK1 (Homo sapiens, UniProt P53350). The experiment in a line: Inhibition of PLK1 in human HeLa cells lysate at 10 uM pre incubated for 15 mins followed by ADP acyl phosphate probe addition and measured after 10 mins by LC-MS/MS analysis relative to control. Type of series: subcellular. The note with it: time 25.0 min.
The target of series [5] is Mitogen-activated protein kinase kinase kinase 1 (Homo sapiens, UniProt Q13233). The experiment in a line: Inhibition of MAP3K1 in human HeLa cells lysate at 10 uM pre incubated for 15 mins followed by ADP acyl phosphate probe addition and measured after 10 mins by LC-MS/MS analysis relative to control. In kind it is subcellular. The note with it: time 25.0 min.
For series [6], the target named is Ribosomal protein S6 kinase alpha-1 (Homo sapiens, UniProt Q15418). The series is described as follows: Inhibition of RSK1 domain 2 K2 site in human HeLa cells lysate at 2 uM pre incubated for 15 mins followed by ADP acyl phosphate probe addition and measured after 10 mins by LC-MS/MS analysis relative to control. Type of series: subcellular. The note with it: time 25.0 min.
Ribosomal protein S6 kinase alpha-1, sequence (Q15418 whole entry, the tested form may be a part): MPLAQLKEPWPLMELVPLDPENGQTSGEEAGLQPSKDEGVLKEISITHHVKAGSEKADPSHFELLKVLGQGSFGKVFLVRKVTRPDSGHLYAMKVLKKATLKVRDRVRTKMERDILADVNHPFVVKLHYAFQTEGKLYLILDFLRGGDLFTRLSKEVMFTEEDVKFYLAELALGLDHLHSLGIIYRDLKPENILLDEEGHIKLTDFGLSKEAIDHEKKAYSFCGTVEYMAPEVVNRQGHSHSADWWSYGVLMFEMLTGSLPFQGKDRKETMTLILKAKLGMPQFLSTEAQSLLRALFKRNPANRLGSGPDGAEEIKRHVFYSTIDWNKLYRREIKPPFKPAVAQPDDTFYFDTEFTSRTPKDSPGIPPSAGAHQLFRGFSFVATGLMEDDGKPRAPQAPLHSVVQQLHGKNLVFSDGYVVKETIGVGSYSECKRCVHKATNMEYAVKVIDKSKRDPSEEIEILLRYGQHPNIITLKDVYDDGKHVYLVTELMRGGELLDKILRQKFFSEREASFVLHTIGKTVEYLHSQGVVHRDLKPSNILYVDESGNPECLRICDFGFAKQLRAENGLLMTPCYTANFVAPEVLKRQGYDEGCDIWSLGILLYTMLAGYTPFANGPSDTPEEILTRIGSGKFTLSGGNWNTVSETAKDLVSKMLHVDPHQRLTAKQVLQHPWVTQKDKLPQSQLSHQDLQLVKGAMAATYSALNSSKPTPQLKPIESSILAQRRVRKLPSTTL

A short description of series [7]: Inhibition of MAP3K2/MAP3K3 in human HeLa cells lysate pre incubated for 15 mins followed by ATP acyl phosphate probe addition and measured after 10 mins by LC-MS/MS analysis. Type of series: subcellular.
Series [8] concerns the target T1, EKC/KEOPS complex subunit TP53RK (Homo sapiens) (UniProt Q96S44).
T1 sequence (whole entry): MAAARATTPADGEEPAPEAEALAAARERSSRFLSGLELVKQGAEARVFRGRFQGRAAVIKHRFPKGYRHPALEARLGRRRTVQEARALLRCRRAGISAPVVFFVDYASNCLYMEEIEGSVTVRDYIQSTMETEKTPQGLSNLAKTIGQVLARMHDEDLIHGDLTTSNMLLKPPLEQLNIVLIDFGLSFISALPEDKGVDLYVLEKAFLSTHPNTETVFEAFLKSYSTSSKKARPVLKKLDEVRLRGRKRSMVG
The series is described as follows: Inhibition of PRPK in human HeLa cells lysate at 2 uM pre incubated for 15 mins followed by ATP acyl phosphate probe addition and measured after 10 mins by LC-MS/MS analysis relative to control. The note with it: time 25.0 min. Type of series: subcellular.

In series [9] the target is Phosphatidylinositol 3-kinase catalytic subunit type 3 (Homo sapiens, UniProt Q8NEB9). The experiment in a line: Inhibition of PIK3C3 in human HeLa cells lysate at 10 uM pre incubated for 15 mins followed by ATP acyl phosphate probe addition and measured after 10 mins by LC-MS/MS analysis relative to control. In kind it is subcellular. Particulars: time 25.0 min.
Phosphatidylinositol 3-kinase catalytic subunit type 3, sequence (Q8NEB9 whole entry): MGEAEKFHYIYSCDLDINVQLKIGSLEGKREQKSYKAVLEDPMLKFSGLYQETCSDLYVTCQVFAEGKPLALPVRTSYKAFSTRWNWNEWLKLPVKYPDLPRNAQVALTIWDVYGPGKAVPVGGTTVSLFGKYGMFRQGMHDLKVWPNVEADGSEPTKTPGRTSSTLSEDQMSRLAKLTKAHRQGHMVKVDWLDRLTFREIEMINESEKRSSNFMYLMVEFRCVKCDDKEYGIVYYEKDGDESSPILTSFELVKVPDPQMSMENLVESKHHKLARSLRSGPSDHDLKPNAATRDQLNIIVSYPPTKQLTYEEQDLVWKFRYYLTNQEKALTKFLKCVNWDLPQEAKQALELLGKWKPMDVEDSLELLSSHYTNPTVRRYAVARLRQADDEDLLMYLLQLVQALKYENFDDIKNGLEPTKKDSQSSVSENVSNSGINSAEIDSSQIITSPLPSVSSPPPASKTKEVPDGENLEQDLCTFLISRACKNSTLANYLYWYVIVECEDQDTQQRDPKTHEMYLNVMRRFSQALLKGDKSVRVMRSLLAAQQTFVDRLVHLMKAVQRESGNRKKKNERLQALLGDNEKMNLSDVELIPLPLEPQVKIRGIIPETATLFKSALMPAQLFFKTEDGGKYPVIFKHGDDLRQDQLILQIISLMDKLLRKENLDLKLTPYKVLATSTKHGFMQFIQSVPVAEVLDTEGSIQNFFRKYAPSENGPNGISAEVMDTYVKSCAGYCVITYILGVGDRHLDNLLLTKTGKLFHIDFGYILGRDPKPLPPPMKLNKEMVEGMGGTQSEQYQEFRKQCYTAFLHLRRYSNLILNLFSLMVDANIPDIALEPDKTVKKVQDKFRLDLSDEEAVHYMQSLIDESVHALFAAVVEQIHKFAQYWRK
The target in series [10] is T2, Non-receptor tyrosine-protein kinase TNK1 (Homo sapiens) (UniProt Q13470).
T2 sequence (whole entry): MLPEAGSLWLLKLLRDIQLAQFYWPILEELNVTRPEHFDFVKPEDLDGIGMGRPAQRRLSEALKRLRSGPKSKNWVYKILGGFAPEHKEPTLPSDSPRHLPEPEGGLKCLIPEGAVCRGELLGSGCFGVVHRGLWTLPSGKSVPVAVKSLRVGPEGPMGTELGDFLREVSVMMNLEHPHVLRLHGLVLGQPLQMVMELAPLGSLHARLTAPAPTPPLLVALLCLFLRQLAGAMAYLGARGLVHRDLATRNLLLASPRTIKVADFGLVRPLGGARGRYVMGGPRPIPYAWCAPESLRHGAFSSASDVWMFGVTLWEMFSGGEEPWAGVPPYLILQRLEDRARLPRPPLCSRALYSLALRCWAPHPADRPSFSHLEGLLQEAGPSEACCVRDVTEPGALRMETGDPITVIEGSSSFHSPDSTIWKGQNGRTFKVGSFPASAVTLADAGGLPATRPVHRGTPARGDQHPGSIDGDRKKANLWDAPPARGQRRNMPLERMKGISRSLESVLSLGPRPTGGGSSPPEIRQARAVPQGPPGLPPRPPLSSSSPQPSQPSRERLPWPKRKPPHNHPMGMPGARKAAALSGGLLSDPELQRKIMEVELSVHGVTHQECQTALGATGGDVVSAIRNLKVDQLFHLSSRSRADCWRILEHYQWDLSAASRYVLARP
The series is described as follows: Inhibition of TNK1 in human HeLa cells lysate at 10 uM pre incubated for 15 mins followed by ADP acyl phosphate probe addition and measured after 10 mins by LC-MS/MS analysis relative to control. Type of series: subcellular. Particulars: time 25.0 min.

Series [11] in a line: Toxicity in C57Bl/6 mouse assessed as body weight at 50 mg/kg, ip for 14 days (reference value: 0.2 to 0.208 kg). In kind it is organism-based. Particulars: in vivo, 336 h, time 14 day.
Series [12] has as its target Serine/threonine-protein kinase Chk2 (Homo sapiens, UniProt O96017). The series is described as follows: Inhibition of CHK2 in human HeLa cells lysate pre incubated for 15 mins followed by ADP acyl phosphate probe addition and measured after 10 mins by LC-MS/MS analysis. In kind it is subcellular.
The target in series [13] is Serine/threonine-protein kinase LATS2 (Homo sapiens, UniProt Q9NRM7). The series is described as follows: Inhibition of LATS2 in human HeLa cells lysate pre incubated for 15 mins followed by ADP acyl phosphate probe addition and measured after 10 mins by LC-MS/MS analysis. Type of series: subcellular.
Serine/threonine-protein kinase LATS2, sequence (Q9NRM7 whole entry): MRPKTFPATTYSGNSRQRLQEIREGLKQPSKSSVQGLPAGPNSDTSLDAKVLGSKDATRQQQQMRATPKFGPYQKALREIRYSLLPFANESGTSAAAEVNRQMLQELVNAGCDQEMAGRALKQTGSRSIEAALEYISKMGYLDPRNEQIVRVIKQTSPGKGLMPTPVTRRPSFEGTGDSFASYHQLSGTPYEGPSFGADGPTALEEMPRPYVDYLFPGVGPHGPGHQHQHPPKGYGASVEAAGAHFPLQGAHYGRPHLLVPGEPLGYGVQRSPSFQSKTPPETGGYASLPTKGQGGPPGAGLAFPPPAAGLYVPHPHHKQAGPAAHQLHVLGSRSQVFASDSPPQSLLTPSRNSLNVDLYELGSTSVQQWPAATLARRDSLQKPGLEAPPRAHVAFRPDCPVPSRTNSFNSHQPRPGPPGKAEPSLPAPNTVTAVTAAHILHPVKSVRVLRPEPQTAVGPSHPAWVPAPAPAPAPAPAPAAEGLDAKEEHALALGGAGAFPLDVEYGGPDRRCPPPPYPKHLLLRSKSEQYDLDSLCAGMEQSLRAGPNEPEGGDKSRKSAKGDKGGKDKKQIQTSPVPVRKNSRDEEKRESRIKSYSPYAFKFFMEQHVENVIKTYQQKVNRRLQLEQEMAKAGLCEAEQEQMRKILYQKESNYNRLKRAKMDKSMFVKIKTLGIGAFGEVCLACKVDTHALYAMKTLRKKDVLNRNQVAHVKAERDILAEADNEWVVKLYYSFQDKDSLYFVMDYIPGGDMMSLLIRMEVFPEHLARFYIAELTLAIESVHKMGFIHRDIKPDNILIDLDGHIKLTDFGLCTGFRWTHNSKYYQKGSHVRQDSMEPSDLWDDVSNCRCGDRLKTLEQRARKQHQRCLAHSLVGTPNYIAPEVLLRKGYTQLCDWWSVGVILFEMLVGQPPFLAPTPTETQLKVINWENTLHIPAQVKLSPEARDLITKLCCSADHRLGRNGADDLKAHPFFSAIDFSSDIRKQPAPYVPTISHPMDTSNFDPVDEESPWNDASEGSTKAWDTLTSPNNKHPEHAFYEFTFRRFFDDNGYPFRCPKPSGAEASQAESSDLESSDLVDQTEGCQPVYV
The target of series [14] is Mitogen-activated protein kinase 1 (Homo sapiens, UniProt P28482). The series is described as follows: Inhibition of ERK2 in human HeLa cells lysate pre incubated for 15 mins followed by ATP acyl phosphate probe addition and measured after 10 mins by LC-MS/MS analysis. Type of series: subcellular.
Mitogen-activated protein kinase 1, sequence (P28482 whole entry): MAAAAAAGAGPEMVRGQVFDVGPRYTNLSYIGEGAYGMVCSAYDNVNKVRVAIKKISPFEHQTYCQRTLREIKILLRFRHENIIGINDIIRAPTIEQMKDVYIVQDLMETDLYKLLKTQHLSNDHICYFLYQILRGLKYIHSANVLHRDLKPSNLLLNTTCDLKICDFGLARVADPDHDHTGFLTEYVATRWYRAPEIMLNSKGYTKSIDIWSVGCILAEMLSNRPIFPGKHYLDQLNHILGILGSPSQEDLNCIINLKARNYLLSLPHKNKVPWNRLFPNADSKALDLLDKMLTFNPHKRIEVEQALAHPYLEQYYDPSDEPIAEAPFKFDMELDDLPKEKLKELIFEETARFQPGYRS

The source made the active and inactive calls. The rule behind the calls is not given here.

Serine/threonine-protein kinase PLK1, sequence (P53350 whole entry): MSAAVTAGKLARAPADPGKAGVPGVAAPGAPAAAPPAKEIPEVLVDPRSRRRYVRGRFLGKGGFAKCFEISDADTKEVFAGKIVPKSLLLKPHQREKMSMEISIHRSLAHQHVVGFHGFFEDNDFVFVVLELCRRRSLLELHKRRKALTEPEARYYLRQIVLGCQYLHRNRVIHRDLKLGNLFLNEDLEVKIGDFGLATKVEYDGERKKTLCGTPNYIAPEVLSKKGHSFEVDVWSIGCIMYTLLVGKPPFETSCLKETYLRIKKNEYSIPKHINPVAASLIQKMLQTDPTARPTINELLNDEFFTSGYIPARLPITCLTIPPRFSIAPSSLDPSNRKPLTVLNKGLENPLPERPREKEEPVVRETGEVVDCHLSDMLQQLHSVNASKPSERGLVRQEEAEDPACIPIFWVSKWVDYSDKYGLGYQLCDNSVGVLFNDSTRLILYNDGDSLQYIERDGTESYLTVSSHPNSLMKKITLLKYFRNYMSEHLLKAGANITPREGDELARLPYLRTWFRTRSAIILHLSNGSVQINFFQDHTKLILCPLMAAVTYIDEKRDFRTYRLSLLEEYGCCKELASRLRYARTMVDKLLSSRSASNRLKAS

By inhibition is commonly meant the drop in the measured response relative to a control, in per cent. In general, IC50 refers to the concentration that gives 50% inhibition. For the molecule `CCOc1cc(N2CCC(O)CC2)ccc1Nc1ncc2c(n1)N(C)c1ccccc1C(=O)N2C`, the inhibition against eIF-2-alpha kinase GCN2 is 7%; in series [2], 0.4%; in series [4] it was -0.6%; in series [5] it was 15.9%; in [6], -6.4%; in [8] it was 10.2%. In addition, the inhibition was -4.3% in series [9] and 46% in [10]. The inhibition at 2 µM in [1] came out at 23.1%. For the same molecule, the result in the series with Lewis lung carcinoma was Active. In addition, the IC50 in series [3], in [7], in series [12], in series [13] and in [14] was greater than 50 µM each time. In addition, in series [11], the Activity came out at 0.02 kg.
